The record followed here is PMC4245161 (ACS Chemical Biology, 2014).

For experiment [1], the system named is GFP transcript in LDR cells. The class given is cell-based, mouse. The note with it: 200 nM, 24 h, relative to DMSO-treated cells.
For experiment [2], the system named is acetylated H3 at the CMV promoter in LDR cells. The experiment can be described thus: Chromatin immunoprecipitation of acetylated H3 at the CMV promoter. The class given is cell-based, mouse. The settings on record: 250 ng/mL, 24 h. In short, it runs like this:
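LDR cells (C127 mouse mammary line carrying a silenced CMV-GFP reporter; DMEM, 10% heat-inactivated FBS) treated with test compound at 250 ng/mL or DMSO vehicle (24 h per legend; overnight per methods). Formaldehyde cross-linking, then ChIP by standard protocol with anti-acetylated H3 antibody. After cross-link reversal, PCR with CMV-promoter primers run on a gel. Controls were a no-antibody background and 10% input.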

The structures appear in SMILES notation.

For the molecule `CC(/C=C/C(=O)NO)=C\[C@@H](C)C(=O)c1ccc(N(C)C)cc1` [Trichostatin A], in experiment [1], the “induction of GFP transcripts” value is on record as “at least 5 fold”. Also, the “histone acetylation at the CMV promoter (ChIP)” value in experiment [2] is reported as “markedly increases”.
